Compound activity deposited in PubChem by several laboratories.
The list is not random: actives were taken first. Their share in the collection is about 3.9%.
TMEM16A act: mouse TMEM16A channel activation, primary screen. Q8BHY3. HEK293 TMEM16A/YFP-H148Q/I152L, iodide quench fluorescence; active compounds read low. B-score at 10 µM. 340,000 tested, 0.3% active. AID 623877;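 active = fluorescence-ratio B-score plate-corrected deviation score at least 3 library SD below zero, with starting fluorescence score within 5 deviations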;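 note: channel opened by trigger with iodide after compound preincubation; score built on the fluorescence ratio of max minus min over baseline; more negative score means more quench and so TMEM16A activation or potentiation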
CRFBP-R2 block: blocks CRF-induced signaling of the CRF-BP/CRF-R2 complex; HEK293 CRF-R2/CRF-BP, CRF-induced calcium fluorescence; AID 588475; inhibition, % at 11.8 µM; 350,000 tested, 0.59% active;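 active = inhibition of the ligand-induced calcium signal above about 50% at the single tested concentration, limit read from the data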
TAAR1 antag: antagonists of human TAAR1; inhibition, % at 3 µM; 360,000 tested, 1.5% active; CHO RD-HGA16 TAAR1, Fluo-8 calcium fluorescence, antagonist;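 active = inhibition above a per-plate cutoff, the mean inhibition of test compounds on that plate plus 3 SD, cut at about 49% in these data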;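 note: 0% = DMSO plus EC80 beta-PEA response and 100% = DMSO alone without agonist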
Target sequence (Q96RJ0 whole entry, looked up): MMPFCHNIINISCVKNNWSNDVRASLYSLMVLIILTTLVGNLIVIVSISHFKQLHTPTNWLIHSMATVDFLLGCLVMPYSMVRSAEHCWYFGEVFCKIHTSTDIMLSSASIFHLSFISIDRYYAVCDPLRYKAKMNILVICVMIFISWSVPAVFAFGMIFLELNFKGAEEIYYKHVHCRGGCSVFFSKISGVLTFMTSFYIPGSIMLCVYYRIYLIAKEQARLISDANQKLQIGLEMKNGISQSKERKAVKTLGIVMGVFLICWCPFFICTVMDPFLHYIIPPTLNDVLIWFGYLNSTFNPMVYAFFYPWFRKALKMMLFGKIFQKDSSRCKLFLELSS
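Test system: CHO RD-HGA16 cells bearing hTAAR1 | Reagent: β-PEA, EC80 | Compound dosing: 3 µM, single point | Schedule: Dye loading 75 min at 37 °C, then 30 min room temperature | Signal: Calcium fluorescence with Fluo-8 | Evaluation: Percent inhibition of PEA-evoked calcium signal, max/basal emission ratio | Control set: DMSO-only wells and EC80 β-PEA-stimulated wells | Repeats: Singlicate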
TAAR1 agonist: agonists of human TAAR1; activation, % at 3 µM; 360,000 tested, 0.99% active; AID 624467; CHO RD-HGA16 TAAR1, Fluo-8 calcium fluorescence; vehicle wells 0%, saturating PEA agonist 100%; Q96RJ0;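 active = activation above the mean activation of all test compounds in the run plus 3 SD, cut at about 38% in these data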
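Test system: RD-HGA16 (CHO) cells co-expressing Gα16 and hTAAR1 | Doses: Single dose, 3 µM | Schedule: 17-24 h seeding, 75 min 37 °C dye, 30 min RT | Evaluation: % activation from peak over basal fluorescence ratio, DMSO-to-PEA scaled | Technique: Kinetic Fluo-8 calcium fluorescence | Benchmarks: Low control DMSO, high control PEA (EC100)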
ANO1 block: mouse TMEM16A channel inhibition, primary screen. Q8BHY3. HEK293 TMEM16A/YFP iodide influx fluorescence, ionomycin. normalized B-score (activity score, 25-100; higher = stronger inhibition) at 10 µM. 310,000 tested, 1.2% active. AID 588511;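 active = ratio plate-corrected score three or more library SD toward inhibition, starting fluorescence score within five deviations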;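 note: score derived from kinetic fluorescence span divided by baseline fluorescence per well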
CRFBP-R2 agonist: CRF-BP/CRF-R2 complex agonism; AID 588473; activation, % at 13.2 µM; HEK293 CRF-R2/CRF-BP, calcium dye fluorescence (FLIPR); percent of saturating CRF peptide response; 350,000 tested, 0.46% active;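 active = activation of at least 50%, plus an integration ratio under a set limit after plate pattern correction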;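 note: plate controls were neutral control wells without compound for no effect and CRF at EC100 for full effect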
An asterisk follows results filed as active; i = inactive; / = not tested or not shown.

SMILES	TMEM16A act	CRFBP-R2 block	TAAR1 antag	TAAR1 agonist	ANO1 block	CRFBP-R2 agonist
Oc1c(Cl)cc(Cl)cc1Sc1cc(Cl)cc(Cl)c1O	/	/	/	/	100*	/
O=C1C(Cc2ccccc2O)NC(=S)N1c1ccccc1 (configuration not stated)	i	1	-22	1	i	-1
O=C(c1ccc(CS(=O)Cc2cccc(Cl)c2)o1)N1CCN(c2ccc(F)cc2)CC1 (configuration not stated)	/	-4	0	6	/	-2
O=C(/C=C/c1ccccc1)NC(=S)NNC(=O)c1ccco1	i	-7	24	43*	i	41
CCCOC(=O)c1ccc(Oc2cn[nH]c2-c2ccc(OCC)cc2O)cc1	i	107*	0	1	i	-5
CCOC(=O)C(C)(C)N(Cc1ccc(C)cc1)S(=O)(=O)c1ccc(Cl)c([N+](=O)[O-])c1	i	67*	-9	-1	i	-1
COc1ccc(-c2csc(NC(=O)CSc3n[nH]c(C)n3)n2)cc1	i	9	27	13	25*	3
CCN(CC)c1ccc(/C=c2\sc3nnc(-c4ccccc4Cl)n3c2=O)cc1	i	-99	28	21	i	112*
COc1cccc(Nc2nc(-c3sc(C)nc3C)cs2)c1	i	12	27	-1	i	-3
CSc1ccccc1NC(=O)c1cc(-c2cccnc2)nc2ccc(Br)cc12	i	36	50*	4	i	2
CNC(=O)C(=O)NCC1OCCN1S(=O)(=O)c1ccc(OC)c(OC)c1 (configuration not stated)	i	2	-9	2	i	1
COc1cccc(NC(=O)c2cc(-c3ccco3)nc3ccccc23)c1	i	-4	43	6	i	3
CC(=O)N(C1=C(Cl)C(=O)c2ccccc2C1=O)C1CCCCC1	i	4	40	42*	i	-2
COc1ccc(CN2C(=S)NC(C)(C)CC2(C)O)cc1 (configuration not stated)	i	14	-4	0	i	-1
NC(c1ccccc1)c1csc(Nc2ccc(S(N)(=O)=O)cc2)n1 (configuration not stated)	/	/	-8	0	/	/
O=C(CNc1cc([N+](=O)[O-])ccc1NCCO)Nc1cccc(S(=O)(=O)N2CCCCC2)c1	i	-10	-6	2	/	-1
O=c1c2ccccc2c(-c2ccc(O)cc2)nn1-c1cccc(C(F)(F)F)c1	i	57*	22	-1	i	1
COc1ccc(C)cc1NC(=O)Nc1ccc(C(=O)N2CCCC2)cc1	i	-1	-27	0	i	0
COc1cccc(C(=O)Nc2ccc(-n3nncc3C(C)(C)C)cc2)c1	i	-4	-5	3	i	-1
CC(NC(=O)COc1cc(=O)n(C)c2ccccc12)c1ccc2c(c1)OCCO2 (configuration not stated)	i	-1	17	2	i	0
NC(=S)N/N=C/c1ccccc1OC(=O)/C=C/c1ccccc1	i	124*	15	-2	i	-1
CC(CCc1ccco1)NC(=O)CCc1nnc2ccc(NCc3ccccc3)nn12 (configuration not stated)	i	53*	2	4	i	1
Cc1cc(C)n2nc(SCC(=O)c3c(N)n(CC(C)C)c(=O)n(C)c3=O)nc2n1	i	-3	-30	3	i	-3
Cc1ccc(C)c(NC(=O)COC(=O)c2cc(=O)c3ccccc3o2)c1	i	-3	/	/	/	-2
Cc1c(C(c2ccccc2)c2c(C)n(C)n(-c3ccccc3)c2=O)c(=O)n(-c2ccccc2)n1C	i	13	17	-1	i	-3
SMILES	TMEM16A act	CRFBP-R2 block	TAAR1 antag	TAAR1 agonist	ANO1 block	CRFBP-R2 agonist
CCO[C@@H]1OC(C(=O)N2CCOCC2)=C[C@H](C(C)(C)C)[C@H]1CCCO	i	14	-4	5	i	1
CCN1C(=O)c2cccc3c(S(=O)(=O)Nc4ccccc4OC)ccc1c23	i	-134	25	11	i	129*
COc1cccc(-c2cc(C(=O)Nc3ccc(N(C)C(C)=O)cc3)c3cc(Br)ccc3n2)c1	i	-5	60*	8	i	0
O=C(COc1ccc(Cl)cc1Cl)NC(=S)Nc1ccccc1C(=O)O	/	/	/	/	25*	/
O=C(NCc1ccccc1)c1onc(CSc2ccc(Cl)cc2)c1C(=O)NCC1CC1	i	12	0	7	i	1
CC(C)c1ccc(C2=C(O)c3ccccc3C(=O)C2=O)cc1	i	14	-9	0	25*	-1
CCC(=O)N1CCc2nc(-c3ccccc3)sc2C1	i	-24	4	7	i	4
COc1ccc(CN2CC(=O)N(c3cccc(Cl)c3)C2=S)cc1OC	i	90*	-7	10	i	1
COc1ccc(N2CCN(C(=O)CCCCCn3c(=S)[nH]c4ccc(N5CCOCC5)cc4c3=O)CC2)cc1	/	34	56*	9	/	-1
CNC(=O)c1cc(Oc2ccc(NC(=O)Nc3ccc(Cl)c(C(F)(F)F)c3)cc2)ccn1	i	-5	47	44*	/	6
CSc1cccc(NC(=O)C(C)C)c1	i	51*	9	-1	i	-3
CCN(CC(=O)NCc1cccs1)C(=O)c1ccc(S(=O)(=O)N(C)c2ccccc2)cc1	i	8	16	4	/	-1
Cn1nnnc1SCc1nnc(-c2ccccc2Br)o1	i	-11	0	16	i	2
COc1cccc(NC(=O)CN2C(=O)CSc3ccc(S(=O)(=O)N4CCCCC4)cc32)c1	i	-7	-13	-2	i	2
CCOC(=O)C1=C(c2ccccc2)NC(=O)NC1c1ccc(O)c(Cl)c1 (configuration not stated)	-11*	-1	41	1	i	0
CCc1cc(=O)oc2cc(C)cc(OCC(=O)NCc3ccncc3)c12	i	-2	1	1	i	-2
CCOC(=O)C1=C(c2ccccc2)NC(=O)NC1c1ccc(O)c(OCC)c1 (configuration not stated)	i	-13	-12	1	i	2
CC(=O)C(C(C)=O)c1c(Cl)c(O)c(O)c2c(C(=O)c3ccccc3)coc12	i	8	29	39*	i	0
